In ChEMBL document CHEMBL1221344, “Cytotoxic halogenated macrolides and modified peptides from the apratoxin-producing marine cyanobacterium Lyngbya bouillonii from Guam” (J Nat Prod, 2010) one finds IC50 data, which are given here for 8 compounds.

Molecules are shown by their SMILES. pIC50: −log10 of the molar value.

One assay deals with HT-29. Briefly: Cytotoxicity against human HT-29 cells after 48 hrs by MTT assay. The following applies: HT-29, 48 h. It is filed as functional, cell-based. In a few lines: (§1)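 Cells grown in DMEM with 10% FBS at 37 °C under humidified 5% CO2. HeLa seeded at 3,000/well and HT29 at 12,500/well, then allowed 24 h before exposure to varying compound concentrations for 48 h. Viability read by MTT; IC50 values derived from duplicate experiments.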

Another assay has as its system HeLa. Briefly: Cytotoxicity against human HeLa cells after 48 hrs by MTT assay. It is filed as functional, cell-based. In short, it runs like this:
as §1

Regarding `CO[C@@H]1[C@@H](OC)[C@H](C)O[C@@H](O[C@@H]2C[C@H]3O[C@@](O)(C2)[C@H](C)C(=O)O[C@@H](/C=C/C=C/Br)C[C@@H](C)/C=C\C[C@H](O)[C@@H]3C)[C@@H]1OC` [LYNGBYALOSIDE], the pIC50 (as a rule, the negative decadic logarithm of the IC50, by convention in mol/L) in the assay with HT-29 is 4.43; in the assay with HeLa, 4.46.
As for `CC[C@H](C)[C@@H]1NC(=O)CNC(=O)c2csc(n2)[C@H](C(C)C)OC(=O)C(C)(C)[C@H](CCCC(C)(Cl)Cl)OC(=O)c2csc1n2` [27-DEOXYLYNGBYABELLIN A], the pIC50 with HT-29 was 7.92; with HeLa, 8.14.
Taken in the same sequence, the figures for `CO[C@@H]1[C@@H](OC)[C@H](C)O[C@@H](O[C@@H]2C[C@@H]3CC[C@@H](C)[C@H](O)C[C@@](C)(CC/C=C/C=C\Br)OC(=O)C[C@](O)(C2)O3)[C@@H]1OC` were less than 4.00 and 4.28.
The corresponding values for `CCCC(=O)N[C@@H](C(C)C)[C@@H](CC(=O)O[C@@H]1COC(=O)c2csc(n2)[C@@H]([C@@](C)(O)CC)OC(=O)[C@@H](C)[C@H](CCCC(C)(Cl)Cl)OC(=O)c2csc1n2)OC(C)=O` [LYNGBYABELLIN J] are 7.27 and 7.39.
Taken in the same sequence, the figures for `CC[C@H](C)[C@@H]1NC(=O)CNC(=O)c2csc(n2)[C@H](C(C)(C)O)OC(=O)C(C)(C)[C@H](CCCC(C)(Cl)Cl)OC(=O)c2csc1n2` [LYNGBYABELLIN A] were 7.33 and 7.66.
As for `CO[C@@H]1[C@@H](OC)[C@H](C)O[C@@H](O[C@@H]2C[C@@H]3CC[C@@H](C)[C@H](O)C[C@@](C)(CC/C=C/C=C/Br)OC(=O)C[C@](O)(C2)O3)[C@@H]1OC`, the negative-log IC50 (pIC50) with HT-29 was 4.89; in the assay on HeLa, 5.03.
The corresponding values for `CC(C)[C@@H]1NC(=O)CNC(=O)[C@@H]2CSC(=N2)[C@H](C(C)(C)O)OC(=O)C(C)(C)[C@H](CCCC(C)(Cl)Cl)OC(=O)c2csc1n2` [LYNGBYABELLIN B] are 5.96 and 6.15.
Taken in the same sequence, the figures for `CO[C@@H]1[C@@H](OC)[C@H](C)O[C@@H](O[C@@H]2C[C@H]3O[C@@](O)(C2)[C@@H](C)C(=O)O[C@@H](/C=C/C=C/Br)C[C@@H](C)/C=C\C[C@H](O)[C@@H]3C)[C@@H]1OC` were 4.42 and 4.48.
